Compound activity as filed in PubChem BioAssay.
PMI act satM6P: human PMI activators, high substrate, primary screen, biochemical, fluorescence intensity, near-saturating mannose 6-phosphate | activation factor at 20 µM | Mannose-6-phosphate isomerase (Homo sapiens), P34949 | 190,000 compounds, 0.34% hits | coupled PMI enzyme assay, resazurin fluorescence, 20 min; stronger effect = higher value; 1 = untreated enzyme, 0 = substrate-free blank;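 active = activation factor of 2 or more at 20 µM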
Target sequence (P34949 whole entry, looked up): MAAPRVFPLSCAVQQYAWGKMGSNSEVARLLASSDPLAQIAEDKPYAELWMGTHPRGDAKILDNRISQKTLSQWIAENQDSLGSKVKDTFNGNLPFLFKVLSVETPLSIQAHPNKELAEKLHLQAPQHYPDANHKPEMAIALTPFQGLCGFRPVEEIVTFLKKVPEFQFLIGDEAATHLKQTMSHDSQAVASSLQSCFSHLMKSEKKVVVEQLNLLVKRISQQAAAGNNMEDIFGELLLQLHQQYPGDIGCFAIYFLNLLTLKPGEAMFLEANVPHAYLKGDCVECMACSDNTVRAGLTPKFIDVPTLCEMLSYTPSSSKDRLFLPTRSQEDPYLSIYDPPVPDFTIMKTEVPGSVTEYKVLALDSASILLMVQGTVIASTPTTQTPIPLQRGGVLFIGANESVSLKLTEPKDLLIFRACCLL
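assay system = human phosphomannose isomerase with PGI, G6PDH, diaphorase coupling enzymes | quantity = 15 ng/mL PMI | incubation = enzyme reaction with compound 20 min at room temperature | medium = HEPES pH 7.4 buffer with MgCl2 and Tween-20 | compound dosing = one concentration, 20 µM, in 1% DMSO | measured by = Diaphorase-driven resazurin-to-resorufin fluorescence, excitation 544, emission 590 nm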
Lmaj promast: Leishmania major promastigote growth inhibition, primary screen; inhibition, % at 10 µM; 200,000 compounds, 9% hits; Leishmania major promastigotes, resazurin fluorescence viability; in the data active = inhibition above about 50%;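 note: promastigotes grown with compound for 44 hours at 28 °C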
HCT116 PTEN-null: growth suppression of PTEN-null HCT116, primary screen, cell-based, CellTiter-Glo; HCT116 PTEN-null viability, 60 h; stronger effect = lower value; viability, % at 10 µM; 140,000 compounds, 1.2% hits;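 active = viability at or below a set limit, 4 SD under the median of all tested compounds, cut at about 3.7% in these data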;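 note: PTEN knockout HCT116 line with beta catenin targeted HCT116 as companion control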
PMI act: activators of human PMI, primary screen, biochemical, fluorescence intensity, near-Km mannose 6-phosphate | Mannose-6-phosphate isomerase (Homo sapiens), P34949 | purified human PMI, coupled resazurin fluorescence, 20 min; stronger effect = higher value; 1 = vehicle control, 0 substrate-free wells | activation factor at 20 µM | 190,000 compounds, 0.005% hits | AID 1214, 2008;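 active = activation factor of 2 or more at 20 µM, relative to plate controls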
HCT116 bCat-KO: primary screen for growth suppressors in beta-catenin knockout HCT116 cells (colon tumor, human) | HCT116 beta-catenin knockout viability, CellTiter-Glo, 60 h; stronger effect = lower value | viability, % at 10 µM | 140,000 compounds, 1.5% hits | AID 818, 2007;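 active = viability at or under a set limit, the compound median less 4 SD, cut at about 6% in these data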
Hits are given with their value; . = inactive; / = not tested or not shown. Sampled rows, rich in hits. Any-hit rate of the full collection: about 9.6%.

SMILES	PMI act satM6P	Lmaj promast	HCT116 PTEN-null	PMI act	HCT116 bCat-KO
O=C(/C=C/c1ccoc1)c1ccccc1O	.	76	.	.	.
Cc1ccc2nc3c(c(Nc4ccc5c(c4)OCCO5)c2c1)CCC3	.	98.4	.	.	.
OC(COc1c(Cl)cc(Cl)cc1Cl)CN1CCCCC1 (configuration not stated)	.	97	.	.	.
O=C(Nc1cccc(Cl)c1)Nc1ccccc1-n1ccnc1	.	73.8	/	.	/
Cc1cccc(NC(=O)CSc2nnc(-c3ccco3)c(-c3ccco3)n2)c1C	.	87	.	.	.
[O-]/C(=C(\C(=S)NCCN1CCOCC1)[n+]1ccccc1)c1ccc(Cl)s1	.	.	/	.	/
Cc1ccc(-n2cc(CN3CCC(CO)(Cc4cccc(C(F)(F)F)c4)CC3)cn2)cc1	.	99	/	.	/
COc1cc(CCC(O)CC(=O)CCc2ccccc2)ccc1O (configuration not stated)	.	.	/	.	/
CN1CCCC2(CCCN(Cc3nc(Cc4cccc(C(F)(F)F)c4)no3)C2)C1 (configuration not stated)	.	.	/	.	/
c1cc(C2CCN(Cc3nc(-c4ccc5c(c4)OCO5)no3)CC2)ccn1	.	95	/	.	/
CCOC(=O)c1sc(SC)nc1N	.	.	/	.	/
CC(C)N1C(=O)S/C(=C/c2ccc3c(c2)n(C)c(=O)n3C)C1=O	.	.	.	.	.
COc1ccc(-c2cc(=O)[nH][nH]2)cc1	.	76	.	.	.
CC(C)(C)c1cc(OC(=O)c2ccccc2F)ccc1O	.	.	/	.	/
S=C(NCc1ccco1)Nc1cc(-c2ccccc2)[nH]n1	.	.	/	.	/
CC(/C=C/c1ccccc1)=N/NC(=O)c1cccc(Br)c1	.	72	/	.	/
COc1ccccc1Nc1nc(NCC2CCCO2)c2ccccc2n1 (configuration not stated)	.	100	/	.	/
O=C(c1ccc(Cl)cc1)c1c[nH]c(C(=O)NNc2ccccc2)c1	2.1	.	/	.	/
Cc1nn(CCCC(=O)Nc2cc(Oc3ccccc3)cc([N+](=O)[O-])c2)c(C)c1[N+](=O)[O-]	.	98.8	.	.	.
O=C(Oc1cccc2cccnc12)c1ccc(Br)o1	.	.	.	.	.
Cc1cc(Nc2ccc3c(c2)OCCO3)c2cc(Cl)ccc2n1	.	100.5	.	.	.
CCOC(=O)c1c(-c2cccs2)csc1NC(=O)CN1CCOCC1	.	.	.	.	.
COc1ccc2c(c1)c(C(O)CN1CCC(Cc3ccccc3)CC1)c(C)n2C (configuration not stated)	.	.	.	.	.
O=C(Nc1nnc(-c2ccc(F)cc2)o1)c1cccc([N+](=O)[O-])c1	.	96	/	.	/
Cc1oc(/C=N/NC(=O)CC2(C)OCCO2)cc1Br	.	.	.	.	.
SMILES	PMI act satM6P	Lmaj promast	HCT116 PTEN-null	PMI act	HCT116 bCat-KO
O=C(CC(=O)Nc1ccccn1)Nc1ccccn1	.	.	.	.	.
O=C(c1ccco1)N1CCN(C(c2ccccc2)c2nnnn2C2CCCC2)CC1 (configuration not stated)	.	.	.	.	.
Cn1cccc1Cc1nnc(SCC(=O)NCCc2ccccc2)n1C	.	.	/	.	/
CC1=NOC(=O)/C1=C\c1ccc(-c2ccc(Br)cc2C(=O)O)o1	.	.	/	.	/
Cc1ccc(NC(=S)N(CCN(C)C)C(C)c2cccnc2)cc1 (configuration not stated)	.	.	/	.	/
CC(=O)c1cc(-c2ccccc2)n(CCC(=O)NC2CCCCCCC2)c1C	.	.	.	.	.
COC(=O)c1ccc(-n2nnnc2SCc2nn[nH]n2)cc1	.	.	.	.	.
S=C(Nc1ccccc1Cl)NC1CCN(Cc2ccccc2)CC1	.	95	.	.	.
Nc1[nH]nc2nc3ccccc3cc12	2.2	.	/	.	/
O=C(CSc1ccc2nnc(-c3ccccn3)n2n1)NCc1ccco1	.	.	.	.	.
c1ccc(Nc2nc(-c3ccccn3)cs2)cc1	.	101	.	.	.
COCCN1CN=C(Nc2nc(C)c3ccc(C)cc3n2)NC1	.	/	/	.	/
O=C(/C=C/c1ccc2c(c1)OCO2)N1CCN(c2ccccc2F)CC1	.	.	.	.	.
Cc1cc(Br)ccc1OCCCCN1CCC(C)CC1	.	100	.	.	.
CCOCCCNC(=O)c1ccc(CS(=O)(=O)Cc2ccccc2F)o1	.	.	.	.	.
CCOc1cc(/C=C2/COc3ccccc3C2=O)ccc1OCC(=O)N(C)C	.	100	/	.	/
COc1ccc(CC(=O)Nc2cccc(-c3ccc4nnc(C)n4n3)c2)cc1OC	.	.	/	.	/
COc1ccc(-c2cc(-c3ccccc3)c(C#N)c(S(C)=O)n2)cc1 (configuration not stated)	.	100	1.3	.	1.1
Cc1ccc(S(=O)(=O)N(CC(=O)NCCSCc2ccco2)c2cc(C)ccc2C)cc1	/	100	/	/	/
O=C1/C(=C/c2ccc(C(=O)O)cc2)CCC/C1=C\c1ccc(C(=O)O)cc1	.	66.0	.	.	.
Cc1ccc(-c2nn(-c3ccccc3)cc2C2SCC(=O)N2Cc2ccccc2)o1 (configuration not stated)	.	.	.	.	.
CCOC(=O)c1c(-c2ccc(C)cc2)csc1NC(=O)CCSc1nnc2ccccn12	.	.	.	.	.
O=C(NCc1ccccc1)N1CCN(c2ccc(Cl)c(Cl)c2)CC1	.	.	.	.	.
O=C(CCn1nc(-c2ccccc2)c2ccccc2c1=O)NCC1CCCO1 (configuration not stated)	.	.	.	.	.
Cc1c(Cl)cccc1NC(=S)N1CCN(Cc2ccccc2)CC1	.	.	.	.	.
COc1cc(NC2=Nc3cccc4cccc2c34)cc(OC)c1OC	.	56	.	.	.
Cn1c(-c2ccc(F)cc2)cnc1NCc1cccc(F)c1	.	78	.	.	.
CCc1[nH]c(=S)c(C#N)c2c1CCCC2	2.2	.	.	.	.
Cc1cc(/C=N/O)c(C)n1-c1ccc(Br)cc1	.	.	.	.	.
